From PMC7498667 (Neoplasia (New York, N.Y.), 2020)

Columns and labels:
[1] = tested on: AR+/ER−/PR− breast cancer; settings: cited from earlier work
[2] = tested on: MDA-MB-453, HCC1428 and MCF-7 cells; test: Apoptosis analysis by flow cytometry; assay type: cell-based, human; settings: 10 µM, 3-day treatment
Summary of the method: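 MDA-MB-453, HCC1428 and MCF-7 cells were treated for 72 h with a concentration range of test compound, with AR antagonist comparators at 10 µM. For the time course, MDA-MB-453 and HCC1428 cells received 1 µM. Cells were washed in cold PBS, stained with an apoptosis detection kit and analysed by flow cytometry for percent live and apoptotic cells. Data are mean ± SEM, n=3.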

[3] = tested on: MDA-MB-453 xenograft tumor; test: Antitumor efficacy in MDA-MB-453 xenograft tumor model; assay type: in vivo, mice; settings: enzalutamide 50 mg/kg IP dose
Summary of the method: (§1)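 Male CB.17 SCID mice were implanted s.c. with 5 × 10^6 MDA-MB-453 cells in 5 mg/ml Matrigel. At a mean tumour volume of 100 mm3, mice were randomised by tumour size. Test compound or vehicle (20% PEG400 + 6% Cremophor EL + 74% PBS) was given i.p. daily. Tumours and body weights were measured twice weekly, with volume = length × width²/2. Data are mean ± SEM, n=8.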

[4] = tested on: MDA-MB-453, HCC1428 and MCF-7 cells; test: Cell cycle analysis by flow cytometry; assay type: cell-based, human; settings: 10 µM, 72 h
Summary of the method: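 MDA-MB-453, HCC1428 and MCF-7 cells were treated for 72 h with a concentration range of test compound (AR antagonist comparators at 10 µM), or with 1 µM over a time course. Cells were fixed in 70% ethanol overnight at 4 °C, stained with propidium iodide plus 0.2 mg/ml RNase A for 30 min at room temperature, and cell-cycle distribution was measured by flow cytometry. Data are mean ± SEM.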

metastatic AR+, TNBCs = settings: phase 2, metastatic AR+ TNBC; cited from earlier work
[5] = tested on: 5 AR+ breast cancer cell lines; test: Cell growth inhibition, WST-8 assay, statements for the whole panel; assay type: cell-based, human; settings: concentrations up to 10 µM, 5 AR+ cell lines
[6] = Animal weight and signs of toxicity in efficacy experiment; assay type: in vivo; settings: entire efficacy experiment, MDA-MB-453 xenograft mice
Summary of the method: as §1

[7] = tested on: caspase-8, −9, −3, and −7 and PARP; test: Cleavage of caspases and PARP, Western blot; assay type: cell-based, human; settings: 1 or 10 µM, MDA-MB-453 and HCC1428, 48 h
Summary of the method: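 MDA-MB-453 and HCC1428 cells were exposed to a concentration range of test compound for 48 h. Cells were lysed in RIPA with protease and phosphatase inhibitors for 30 min on ice. Lysates were run on SDS-PAGE and transferred to PVDF. Membranes were blocked in 5% milk in TBST, probed with primary antibodies for cleaved caspases and PARP overnight at 4 °C and with HRP secondary, then developed by ECL.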

AR protein = assay type: cell-based, human; settings: MDA-MB-453 cells, combination with ARD-61 for 24 h

Compound: CC(O)(CS(=O)(=O)c1ccc(F)cc1)C(=O)Nc1ccc(C#N)c(C(F)(F)F)c1 (stereo not shown) [Bicalutamide]
- Clinical benefit ratio (CBR) [1]: 19%
- Toxicity [1]: minimal toxicity

Compound: CNC(=O)c1ccc(N2C(=S)N(c3ccc(C#N)c(C(F)(F)F)c3)C(=O)C2(C)C)cc1F [Enzalutamide]
- Apoptosis induction [2]: minimal apoptosis
- Antitumor activity [3]: very similar with that of ARD-61 at 25 mg/kg
- Effect on cell cycle (G2/M arrest) [4]: minimal effect
- Progression-free survival (metastatic AR+, TNBCs): significant improvement
- Inhibition of cell growth [5]: minimal activity
- Animal weight loss or other signs of toxicity [6]: No animal weight loss or other signs of toxicity
- Effect on cleavage of caspase-8, −9, −3, −7 and PARP [7]: minimal effect

Compound: C[C@]1(O)CC[C@H]2[C@@H]3CCC4=CC(=O)CCC4=C3C=C[C@@]21C [R1881, metribolone]
- Effect on AR depletion induced by ARD-61 (AR protein): effectively block
